Tests used:
[1] = molecular target: High affinity nerve growth factor receptor (Homo sapiens) (UniProt P04629); assay: Inhibition of biotinylated ligand binding to wild-type human partial length TRKA (G475 to G790 residues) expressed in mammalian expression system at 50 nM measured after 1 hr by kinomescan assay relative to control
How it was run: (§1)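 Competition binding: kinase was bound to streptavidin beads carrying a biotinylated ligand, with test compound at 50 nM, in 20% SeaBlock, 0.17x PBS, 0.05% Tween 20 and 6 mM DTT for 1 h at rt with shaking. After washing, kinase was eluted with 0.5 μM free ligand and quantified by qPCR. Result is POC relative to the DMSO (100%) and control-compound (0%) references.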

[2] = molecular target: Serine/threonine-protein kinase RIO3 (Homo sapiens) (UniProt O14730); assay: Inhibition of biotinylated ligand binding to wild-type human full length RIOK3 (M1 to E519 residues) expressed in bacterial expression system assessed at 50 nM measured after 1 hr by kinomescan assay relative to control
How it was run: (§2)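 Kinase-tagged T7 phage was grown in an E. coli BL21-derived host at 32 °C until lysis, and the lysate was clarified. Kinase was bound to streptavidin beads carrying a biotinylated ligand, with test compound at 50 nM (final DMSO), in binding buffer for 1 h at rt. Bound kinase was eluted and quantified by qPCR. Result is POC relative to the DMSO (100%) and control-compound (0%) references.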

[3] = molecular target: cGMP-dependent protein kinase 2 (Homo sapiens) (UniProt Q13237); assay: Inhibition of biotinylated ligand binding to wild-type human partial length PRKG2 (S422 to F762 residues) expressed in mammalian expression system at 50 nM measured after 1 hr by kinomescan assay relative to control; how it was run: as §1
cGMP-dependent protein kinase 2 (Homo sapiens), sequence (Q13237 whole entry, the tested form may be a part): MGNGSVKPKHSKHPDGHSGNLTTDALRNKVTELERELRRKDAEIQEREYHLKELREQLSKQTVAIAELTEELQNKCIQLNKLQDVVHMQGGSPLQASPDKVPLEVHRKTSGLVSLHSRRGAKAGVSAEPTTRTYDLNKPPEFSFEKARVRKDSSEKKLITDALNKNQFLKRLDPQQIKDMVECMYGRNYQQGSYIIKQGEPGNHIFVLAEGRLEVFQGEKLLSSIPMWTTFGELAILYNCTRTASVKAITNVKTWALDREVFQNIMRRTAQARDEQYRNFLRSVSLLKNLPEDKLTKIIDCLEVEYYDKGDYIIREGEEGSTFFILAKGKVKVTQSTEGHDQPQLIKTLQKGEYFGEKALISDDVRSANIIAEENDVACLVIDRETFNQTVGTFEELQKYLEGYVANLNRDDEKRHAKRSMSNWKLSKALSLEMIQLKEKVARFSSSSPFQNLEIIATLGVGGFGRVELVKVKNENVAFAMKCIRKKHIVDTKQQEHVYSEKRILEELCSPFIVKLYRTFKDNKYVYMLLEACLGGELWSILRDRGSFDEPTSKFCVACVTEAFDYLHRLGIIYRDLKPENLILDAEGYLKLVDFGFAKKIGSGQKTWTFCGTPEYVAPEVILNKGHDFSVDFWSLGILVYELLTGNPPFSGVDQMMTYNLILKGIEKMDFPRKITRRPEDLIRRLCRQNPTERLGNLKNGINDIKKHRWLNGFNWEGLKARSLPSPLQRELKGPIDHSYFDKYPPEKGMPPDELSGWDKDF

[4] = molecular target: Interleukin-1 receptor-associated kinase 3 (Homo sapiens) (UniProt Q9Y616); assay: Inhibition of biotinylated ligand binding to wild-type human partial length IRAK3 (V147 to E596 residues) expressed in bacterial expression system at 50 nM measured after 1 hr by kinomescan assay relative to control; how it was run: as §2
[5] = molecular target: Activin receptor type-1 (Homo sapiens) (UniProt Q04771); assay: Inhibition of biotinylated ligand binding to wild-type human ACVR1 (C188 to C509 residues) expressed in bacterial expression system at 50 nM measured after 1 hr by kinomescan assay relative to control; how it was run: as §2
[6] = molecular target: Cyclin-dependent kinase 19 (Homo sapiens) (UniProt Q9BWU1); assay: Inhibition of biotinylated ligand binding to wild-type human partial length CDK11 (M1 to N360 residues) expressed in bacterial expression system at 50 nM measured after 1 hr by kinomescan assay relative to control
Cyclin-dependent kinase 19 (Homo sapiens), sequence (Q9BWU1 whole entry, the tested form may be a part): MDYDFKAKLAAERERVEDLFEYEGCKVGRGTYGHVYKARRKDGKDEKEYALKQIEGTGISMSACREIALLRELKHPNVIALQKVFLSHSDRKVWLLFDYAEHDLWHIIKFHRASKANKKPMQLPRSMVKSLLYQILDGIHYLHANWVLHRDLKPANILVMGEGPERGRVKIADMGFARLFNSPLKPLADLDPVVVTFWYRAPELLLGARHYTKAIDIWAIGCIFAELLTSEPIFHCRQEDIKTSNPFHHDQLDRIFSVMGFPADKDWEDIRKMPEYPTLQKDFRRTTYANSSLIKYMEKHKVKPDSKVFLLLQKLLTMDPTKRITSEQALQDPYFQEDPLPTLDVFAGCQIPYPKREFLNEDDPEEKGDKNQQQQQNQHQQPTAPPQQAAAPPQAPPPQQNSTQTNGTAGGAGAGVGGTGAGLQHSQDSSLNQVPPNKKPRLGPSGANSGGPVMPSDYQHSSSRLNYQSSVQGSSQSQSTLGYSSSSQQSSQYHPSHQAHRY
How it was run: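 T7 phage-tagged kinase lysates from E. coli BL21 were mixed with streptavidin beads carrying biotinylated ligand and 50 nM compound. Incubated 1 h at room temperature with shaking, washed, then eluted 30 min with 0.5 μM non-biotinylated ligand. Kinase was quantified by qPCR. POC = (test − positive)/(DMSO − positive) ×100, with a control compound as positive.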

[7] = molecular target: Cyclin-dependent kinase 8 (Homo sapiens, UniProt P49336); assay: Inhibition of biotinylated ligand binding to wild-type human partial length CDK8 (M1 to T360 residues) expressed in Escherichia coli BL21 measured after 1 hr by kinomescan assay
Cyclin-dependent kinase 8, sequence (P49336 whole entry, the tested form may be a part): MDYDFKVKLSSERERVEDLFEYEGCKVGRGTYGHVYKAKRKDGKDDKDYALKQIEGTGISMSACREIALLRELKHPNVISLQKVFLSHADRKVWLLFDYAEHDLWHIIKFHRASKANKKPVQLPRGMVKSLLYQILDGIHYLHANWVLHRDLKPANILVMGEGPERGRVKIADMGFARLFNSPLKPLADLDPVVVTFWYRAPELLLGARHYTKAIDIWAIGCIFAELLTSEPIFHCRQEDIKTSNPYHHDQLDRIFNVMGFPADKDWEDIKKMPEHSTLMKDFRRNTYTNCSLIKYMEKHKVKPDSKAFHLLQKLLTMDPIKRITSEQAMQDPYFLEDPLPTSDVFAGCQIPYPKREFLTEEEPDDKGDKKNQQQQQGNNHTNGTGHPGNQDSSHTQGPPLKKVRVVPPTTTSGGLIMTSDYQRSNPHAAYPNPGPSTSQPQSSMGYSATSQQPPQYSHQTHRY

[8] = molecular target: G protein-coupled receptor kinase 4 (Homo sapiens) (UniProt P32298); assay: Inhibition of biotinylated ligand binding to wild-type human full length GRK4 (M1 to C578 residues) expressed in bacterial expression system at 50 nM measured after 1 hr by kinomescan assay relative to control; how it was run: as §2
G protein-coupled receptor kinase 4 (Homo sapiens), sequence (P32298 whole entry, looked up, the tested form may be a part): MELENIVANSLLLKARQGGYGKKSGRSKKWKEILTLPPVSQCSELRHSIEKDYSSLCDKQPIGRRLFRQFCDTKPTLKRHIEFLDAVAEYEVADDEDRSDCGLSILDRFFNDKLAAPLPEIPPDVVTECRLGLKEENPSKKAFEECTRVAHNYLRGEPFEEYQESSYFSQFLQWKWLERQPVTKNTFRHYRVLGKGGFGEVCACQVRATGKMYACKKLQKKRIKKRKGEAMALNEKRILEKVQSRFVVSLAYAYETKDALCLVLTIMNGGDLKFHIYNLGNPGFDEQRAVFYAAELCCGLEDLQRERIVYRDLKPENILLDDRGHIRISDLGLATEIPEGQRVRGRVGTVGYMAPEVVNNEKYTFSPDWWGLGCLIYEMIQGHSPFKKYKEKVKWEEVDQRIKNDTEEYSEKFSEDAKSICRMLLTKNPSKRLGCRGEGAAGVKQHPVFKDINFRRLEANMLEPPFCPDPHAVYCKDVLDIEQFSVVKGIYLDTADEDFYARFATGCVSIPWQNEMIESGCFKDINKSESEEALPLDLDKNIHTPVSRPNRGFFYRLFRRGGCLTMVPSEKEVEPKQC

[9] = test system: Hepatocyte growth factor receptor (Homo sapiens), P08581 [Y1235D]; assay: Inhibition of biotinylated ligand binding to human partial length MET Y1235D mutant (D1010 to S1367 residues) expressed in bacterial expression system at 50 nM measured after 1 hr by kinomescan assay relative to control; how it was run: as §2
[10] = molecular target: Serine/threonine-protein kinase RIO1 (Homo sapiens) (UniProt Q9BRS2); assay: Inhibition of biotinylated ligand binding to wild-type human full length RIOK1 (M1 to K568 residues) expressed in bacterial expression system at 50 nM measured after 1 hr by kinomescan assay relative to control; how it was run: as §2
Serine/threonine-protein kinase RIO1 (Homo sapiens), sequence (Q9BRS2 whole entry, the tested form may be a part): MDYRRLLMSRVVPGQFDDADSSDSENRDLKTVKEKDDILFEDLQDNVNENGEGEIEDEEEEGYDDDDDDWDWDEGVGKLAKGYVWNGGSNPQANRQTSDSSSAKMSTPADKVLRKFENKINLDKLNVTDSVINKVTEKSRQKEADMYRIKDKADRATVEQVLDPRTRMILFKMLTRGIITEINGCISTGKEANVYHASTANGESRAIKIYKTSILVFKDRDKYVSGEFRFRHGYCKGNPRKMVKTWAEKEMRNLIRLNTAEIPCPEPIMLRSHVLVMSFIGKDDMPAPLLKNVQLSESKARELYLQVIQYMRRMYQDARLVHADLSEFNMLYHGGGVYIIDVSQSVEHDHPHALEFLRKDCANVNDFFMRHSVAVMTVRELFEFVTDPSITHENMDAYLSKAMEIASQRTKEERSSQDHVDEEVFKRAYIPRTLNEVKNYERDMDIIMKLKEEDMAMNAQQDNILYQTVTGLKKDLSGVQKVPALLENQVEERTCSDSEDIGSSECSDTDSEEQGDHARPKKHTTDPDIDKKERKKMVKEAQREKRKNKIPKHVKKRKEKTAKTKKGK

[11] = molecular target: Rho-associated protein kinase 1 (Homo sapiens) (UniProt Q13464); assay: Inhibition of biotinylated ligand binding to wild-type human partial length ROCK1 (M1 to R415 residues) expressed in mammalian expression system at 50 nM measured after 1 hr by kinomescan assay relative to control; how it was run: as §1
[12] = molecular target: Serine/threonine-protein kinase 32A (Homo sapiens) (UniProt Q8WU08); assay: Inhibition of biotinylated ligand binding to wild-type human full length YANK1 (M1 to L396 residues) expressed in mammalian expression system at 50 nM measured after 1 hr by kinomescan assay relative to control; how it was run: as §1
Serine/threonine-protein kinase 32A (Homo sapiens), sequence (Q8WU08 whole entry, the tested form may be a part): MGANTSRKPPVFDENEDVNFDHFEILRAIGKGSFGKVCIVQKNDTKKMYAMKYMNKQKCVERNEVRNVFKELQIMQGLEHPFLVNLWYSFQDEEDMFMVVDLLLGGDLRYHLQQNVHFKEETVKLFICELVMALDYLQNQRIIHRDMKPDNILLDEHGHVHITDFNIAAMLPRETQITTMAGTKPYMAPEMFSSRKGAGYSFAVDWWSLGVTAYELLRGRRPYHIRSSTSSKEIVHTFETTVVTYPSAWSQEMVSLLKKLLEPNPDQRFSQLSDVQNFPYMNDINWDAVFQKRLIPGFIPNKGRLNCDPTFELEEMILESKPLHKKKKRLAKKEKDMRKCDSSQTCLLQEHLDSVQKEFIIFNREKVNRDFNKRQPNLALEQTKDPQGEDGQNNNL

[13] = molecular target: Serine/threonine-protein kinase MAK (Homo sapiens) (UniProt P20794); assay: Inhibition of biotinylated ligand binding to wild-type human partial length MAK (M1 to P314 residues) expressed in bacterial expression system at 50 nM measured after 1 hr by kinomescan assay relative to control
Serine/threonine-protein kinase MAK (Homo sapiens), sequence (P20794 whole entry, the tested form may be a part): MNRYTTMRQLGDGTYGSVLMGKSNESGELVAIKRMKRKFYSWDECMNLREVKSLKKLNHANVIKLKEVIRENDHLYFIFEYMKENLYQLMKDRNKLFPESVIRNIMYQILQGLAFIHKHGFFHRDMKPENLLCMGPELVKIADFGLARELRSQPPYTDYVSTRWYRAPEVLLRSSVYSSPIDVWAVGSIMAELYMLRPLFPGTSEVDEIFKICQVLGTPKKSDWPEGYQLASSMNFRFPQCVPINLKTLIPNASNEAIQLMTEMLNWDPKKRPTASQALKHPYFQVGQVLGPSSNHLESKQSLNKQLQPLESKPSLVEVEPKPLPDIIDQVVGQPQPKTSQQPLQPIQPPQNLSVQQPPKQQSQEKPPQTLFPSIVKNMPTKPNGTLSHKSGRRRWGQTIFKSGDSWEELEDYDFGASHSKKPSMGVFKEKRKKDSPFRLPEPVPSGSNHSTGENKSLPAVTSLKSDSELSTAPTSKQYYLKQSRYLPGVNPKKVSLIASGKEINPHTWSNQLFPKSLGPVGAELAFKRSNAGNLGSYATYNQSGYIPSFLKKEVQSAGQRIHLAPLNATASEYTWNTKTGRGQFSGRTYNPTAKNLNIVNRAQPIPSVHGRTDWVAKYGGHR

[14] = molecular target: Mitogen-activated protein kinase 13 (Homo sapiens) (UniProt O15264); assay: Inhibition of biotinylated ligand binding to wild-type human full length p38-delta (M1 to L365 residues) expressed in bacterial expression system at 50 nM measured after 1 hr by kinomescan assay relative to control; how it was run: as §2
Mitogen-activated protein kinase 13 (Homo sapiens), sequence (O15264 whole entry, the tested form may be a part): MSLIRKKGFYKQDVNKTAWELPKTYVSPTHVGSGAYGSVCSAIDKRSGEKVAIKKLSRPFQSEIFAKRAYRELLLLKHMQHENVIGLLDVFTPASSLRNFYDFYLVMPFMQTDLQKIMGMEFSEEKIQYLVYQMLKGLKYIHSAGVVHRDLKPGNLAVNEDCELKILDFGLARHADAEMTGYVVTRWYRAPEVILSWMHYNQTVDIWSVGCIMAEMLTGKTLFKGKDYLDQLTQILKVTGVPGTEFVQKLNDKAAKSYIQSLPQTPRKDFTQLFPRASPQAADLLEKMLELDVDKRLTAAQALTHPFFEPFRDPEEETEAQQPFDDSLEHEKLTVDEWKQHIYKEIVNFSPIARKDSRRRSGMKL

[15] = molecular target: cAMP-dependent protein kinase catalytic subunit beta (Homo sapiens) (UniProt P22694); assay: Inhibition of biotinylated ligand binding to wild-type human full length PKAC-beta (M1 to F351 residues) expressed in bacterial expression system at 50 nM measured after 1 hr by kinomescan assay relative to control
[16] = molecular target: Protein kinase C theta type (Homo sapiens) (UniProt Q04759); assay: Inhibition of biotinylated ligand binding to wild-type human partial length PRKCQ (L350 to S706 residues) expressed in bacterial expression system at 50 nM measured after 1 hr by kinomescan assay relative to control; how it was run: as §2
Protein kinase C theta type (Homo sapiens), sequence (Q04759 whole entry, looked up, the tested form may be a part): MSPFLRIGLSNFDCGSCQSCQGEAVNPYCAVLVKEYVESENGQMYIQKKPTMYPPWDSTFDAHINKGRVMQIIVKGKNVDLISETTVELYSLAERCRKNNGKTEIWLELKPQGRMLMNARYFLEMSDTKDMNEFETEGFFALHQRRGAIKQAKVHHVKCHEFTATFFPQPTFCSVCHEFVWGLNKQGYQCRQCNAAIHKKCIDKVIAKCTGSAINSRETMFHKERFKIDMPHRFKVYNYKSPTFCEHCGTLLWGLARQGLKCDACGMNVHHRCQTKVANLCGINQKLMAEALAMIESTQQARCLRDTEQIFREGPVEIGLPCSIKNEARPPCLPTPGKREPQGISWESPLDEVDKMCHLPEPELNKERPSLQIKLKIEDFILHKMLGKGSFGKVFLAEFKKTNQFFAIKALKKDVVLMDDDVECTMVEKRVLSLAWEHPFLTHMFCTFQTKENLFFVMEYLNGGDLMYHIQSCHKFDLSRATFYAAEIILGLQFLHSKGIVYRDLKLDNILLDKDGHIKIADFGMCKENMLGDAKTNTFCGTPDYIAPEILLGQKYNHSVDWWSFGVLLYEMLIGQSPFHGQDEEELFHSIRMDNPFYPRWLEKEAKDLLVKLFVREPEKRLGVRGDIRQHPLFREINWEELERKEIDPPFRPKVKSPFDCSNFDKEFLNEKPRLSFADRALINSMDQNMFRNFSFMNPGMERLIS

[17] = Selectivity ratio of EC50 for rat NRK cells to EC50 for human MOLM13 cells; type: toxicity; details: NRK cells versus MOLM13 cells, read-out: Ratio EC50
[18] = Selectivity ratio of EC50 for rat NRK cells to EC50 for human OCI-AML3 cells; type: toxicity; details: NRK cells versus OCI-AML3 cells, read-out: Ratio EC50
[19] = Selectivity ratio of EC50 for rat NRK cells to EC50 for human MV4-11 cells; type: toxicity; details: NRK cells versus MV4-11 cells, read-out: Ratio EC50
[20] = Selectivity ratio of EC50 for rat H9c2 cells to EC50 for human OCI-AML3 cells; type: toxicity; details: H9c2 cells versus OCI-AML3 cells, read-out: Ratio EC50
OCI-AML-3 = assay: cells; details: Homo sapiens, OCI-AML-3, 48 h
MV4-11 = assay: cells; details: Homo sapiens, MV4-11, 48 h
NRK = assay: cells; details: Rattus norvegicus, 48 h
H9c2 = assay: cells; details: Rattus norvegicus, H9c2, 48 h

CN(C)[C@@H]1CC[C@@]2(C)[C@@H](CC[C@@H]3[C@@H]2CC[C@]2(C)C(c4cccc5cnccc45)=CC[C@@H]32)C1
inhibition [1]: > 80% | inhibition [2]: > 80% | inhibition [3]: > 80% | inhibition [4]: > 80% | inhibition [5]: > 80% | inhibition [6]: > 80% | Kd [7]: 3.5 nM | inhibition [8]: > 80% | inhibition [9]: > 80% | inhibition [10]: > 80% | inhibition [11]: > 80% | inhibition [12]: > 80% | inhibition [13]: > 80% | inhibition [14]: > 80% | inhibition [15]: > 80% | inhibition [16]: > 80% | selectivity ratio [17]: 3 to 4 | selectivity ratio [18]: 3 to 4 | selectivity ratio [19]: 3 to 4 | selectivity ratio [20]: 3 to 4 | EC50 (OCI-AML-3): 4.8 µM | EC50 (MV4-11): 5.4 µM | EC50 (NRK): 16.2 µM | EC50 (H9c2): 12.5 to 25 µM
